Reference: ChEMBL document CHEMBL1131179, “Structural optimization affording 2-(R)-(1-(R)-3, 5-bis(trifluoromethyl)phenylethoxy)-3-(S)-(4-fluoro)phenyl-4- (3-oxo-1,2,4-triazol-5-yl)methylmorpholine, a potent, orally active, long-acting morpholine acetal human NK-1 receptor antagonist” (J Med Chem, 1998)

Experiments:
Cavia porcellus [1] = assay: Inhibition of resiniferatoxin-induced systemic vascular leakage in guinea pig (SYVAL) upon oral administration at 24 hr r; type: functional
Method in brief: (§1)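 Guinea pigs dosed orally 1 or 24 h before iv resiniferatoxin challenge (400 µL/kg over 30 s, penile vein), given 10 min after Evans Blue. Killed 10 min post-challenge. Bladder, trachea and esophagus dried (24 h, 65 °C) and extracted with plasma in formamide (65 °C, 24 h). Extravasation read at OD620-650 against plasma, as mg plasma/g dry tissue. n = 4-12 per point; ID50 by nonlinear least-squares regression of mean data.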

Gerbillinae [2] = assay: Inhibition of GR 73632-induced foot tapping in gerbils upon intravenous administration of compound after 24 hr; type: functional; details: read-out: ID50 (the source's name)
Method in brief: (§2)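 Male or female Mongolian gerbils (35–70 g) under isoflurane/oxygen anaesthesia. Test compound or vehicle is given iv into the jugular vein at 5 mL/kg. At 0, 4 or 24 h, GR 73,632 (3 pmol) is infused icv via a needle 4.5 mm below bregma. Hind foot tapping is timed for 5 min after recovery. 3–9 animals per dose. ID50 by nonlinear least-squares regression of mean data.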

Cavia porcellus [3] = assay: Inhibition of resiniferatoxin-induced systemic vascular leakage in guinea pig (SYVAL) upon oral administration at 1 hr; type: functional; details: read-out: ID50 (the source's name); method in brief: as §1
Gerbillinae [4] = assay: Inhibition of GR 73632-induced foot tapping in gerbils upon intravenous administration of compound; type: functional; details: read-out: ID50 (the source's name); method in brief: as §2
Substance-P receptor = Substance-P receptor (Homo sapiens, UniProt P25103); assay: Displacement of [125I]-labeled SP from the human Tachykinin receptor 1 expressed in CHO cells; type: cell-based
Gerbillinae [5] = assay: Inhibition of GR 73632-induced foot tapping in gerbils upon intravenous administration of compound after 4 hr; type: functional; details: read-out: ID50 (the source's name); method in brief: as §2
Mustela putorius furo [6] = assay: compound was tested for antiemetic action in ferret at 0.3 mg/kg after intravenous administration followed by emetogen (cisplatin) challenge at 10 mg/kg, iv after 3 min; type: functional
Method in brief: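 Male ferrets (1.0–2.0 kg) under halothane receive 0.3 mg/kg iv in PEG 300 vehicle, then cisplatin 10 mg/kg iv 3 min later. Retches and vomits are counted over 240 min and compared with vehicle controls. 4–7 animals per group.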

Mustela putorius furo [7] = assay: compound was tested for antiemetic action in ferret at 3 mg/kg after peroral administration followed by emetogen (apomorphine) challenge at 0.25 mg/kg, sc; type: functional
Mustela putorius furo [8] = assay: compound was tested for antiemetic action in ferret at 3 mg/kg after peroral administration followed by emetogen (morphine) challenge at 0.5 mg/kg, sc; type: functional
Method in brief: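 Male ferrets (1.0–2.0 kg) receive 3.0 mg/kg po in 0.5% Methocel or vehicle. 60 min later they get a sc emetogen: apomorphine or morphine 0.5 mg/kg. Retches and vomits are counted for 30 min versus vehicle controls. 4–7 animals per group.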

Mustela putorius furo [9] = assay: compound was tested for antiemetic action in ferret at 3 mg/kg after peroral administration followed by emetogen (cisplatin) challenge at 10 mg/kg, iv after 60 min
Mustela putorius furo [10] = assay: as above; remark: listed apart in the source
Mustela putorius furo [11] = assay: as above; remark: listed apart in the source
Mustela putorius furo [12] = assay: as above; remark: listed apart in the source

Substance-P receptor, sequence (P25103 whole entry): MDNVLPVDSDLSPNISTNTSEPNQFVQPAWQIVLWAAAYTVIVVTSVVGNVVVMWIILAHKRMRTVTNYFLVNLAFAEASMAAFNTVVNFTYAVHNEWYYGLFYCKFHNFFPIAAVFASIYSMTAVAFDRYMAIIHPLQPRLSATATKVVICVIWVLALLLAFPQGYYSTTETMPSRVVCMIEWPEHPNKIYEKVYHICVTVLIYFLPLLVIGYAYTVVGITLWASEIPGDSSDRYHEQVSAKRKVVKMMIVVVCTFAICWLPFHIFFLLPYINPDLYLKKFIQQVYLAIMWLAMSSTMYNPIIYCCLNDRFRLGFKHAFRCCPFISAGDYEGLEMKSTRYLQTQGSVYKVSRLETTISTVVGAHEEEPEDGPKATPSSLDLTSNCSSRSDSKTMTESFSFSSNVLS

**Q.** Which ID90 (Cavia porcellus [1]) does the source give for `O=c1[nH]nc(CN2CCO[C@H](OCc3cc(C(F)(F)F)cc(C(F)(F)F)c3)[C@@H]2c2ccccc2)[nH]1` here?
**A.** 5.4 mg/kg

**Q.** And the ED50 (Gerbillinae [2])?
**A.** 2.88 mg/kg

**Q.** And the ED50 (Cavia porcellus [3])?
**A.** 0.006 mg/kg

**Q.** What about the ED50 (Gerbillinae [4]) of the same molecule?
**A.** 0.85 mg/kg

**Q.** With `COc1ccc(-n2nnnc2C(F)(F)F)cc1CN[C@H]1CCCN[C@H]1c1ccccc1` [VOFOPITANT] as the molecule, how does the ID90 (Cavia porcellus [1]) read?
**A.** >10 mg/kg

**Q.** What about the ED50 (Cavia porcellus [3]) of the same molecule?
**A.** 0.007 mg/kg

**Q.** And the IC50 (Substance-P receptor)?
**A.** 0.08 nM

**Q.** Which results are given for `COc1ccc(OC(F)(F)F)cc1CN[C@H]1CCCN[C@H]1c1ccccc1` (racemic)?
**A.** ID90 (Cavia porcellus [1]): >10 mg/kg; ED50 (Gerbillinae [2]): 5.37 mg/kg; ED50 (Gerbillinae [5]): 0.24 mg/kg; ED50 (Cavia porcellus [3]): 0.01 mg/kg; ED50 (Gerbillinae [4]): 0.03 mg/kg

**Q.** `O=c1[nH]nc(CN2CCO[C@H](OCc3cc(C(F)(F)F)cc(C(F)(F)F)c3)[C@@H]2c2ccc(F)cc2)[nH]1` was tested. Which ID90 (Cavia porcellus [1]) did it give?
**A.** 2.3 mg/kg

**Q.** What about the ED50 (Gerbillinae [2]) of the same molecule?
**A.** 1.24 mg/kg

**Q.** And the ED50 (Gerbillinae [5])?
**A.** 0.07 mg/kg

**Q.** What about the ED50 (Cavia porcellus [3]) of the same molecule?
**A.** 0.008 mg/kg

**Q.** And the IC50 (Substance-P receptor)?
**A.** 0.07 nM

**Q.** What about the ED50 (Gerbillinae [4]) of the same molecule?
**A.** 0.3 mg/kg

**Q.** Which IC50 (Substance-P receptor) does the source give for `C[C@@H](O[C@H]1OCCN(Cc2n[nH]c(O)n2)[C@H]1c1ccccc1)c1cc(F)cc(C(F)(F)F)c1` here?
**A.** 0.1 nM

**Q.** How did the Control retches (Mustela putorius furo [6]) turn out when `C[C@@H](O[C@H]1OCCN(Cc2n[nH]c(=O)[nH]2)[C@H]1c1ccc(F)cc1)c1cc(C(F)(F)F)cc(C(F)(F)F)c1` [APREPITANT] was run?
**A.** 100

**Q.** What about the Control vomits (Mustela putorius furo [6]) of the same molecule?
**A.** 12.7

**Q.** What about the Retches (Mustela putorius furo [6]) of the same molecule?
**A.** 5.3

**Q.** And the Vomits (Mustela putorius furo [6])?
**A.** 1

**Q.** What about the Control retches (Mustela putorius furo [7]) of the same molecule?
**A.** 28.3

**Q.** What about the Control vomits (Mustela putorius furo [7]) of the same molecule?
**A.** 3.3

**Q.** What about the Retches (Mustela putorius furo [7]) of the same molecule?
**A.** 4.1

**Q.** And the Vomits (Mustela putorius furo [7])?
**A.** 0.7

**Q.** What about the Control retches (Mustela putorius furo [8]) of the same molecule?
**A.** 44.7

**Q.** And the Control vomits (Mustela putorius furo [8])?
**A.** 5.5

**Q.** What about the Retches (Mustela putorius furo [8]) of the same molecule?
**A.** 6

**Q.** What about the Vomits (Mustela putorius furo [8]) of the same molecule?
**A.** 0.5

**Q.** What about the ID90 (Cavia porcellus [1]) of the same molecule?
**A.** 1.8 mg/kg

**Q.** What about the ED50 (Gerbillinae [2]) of the same molecule?
**A.** 0.33 mg/kg

**Q.** What about the ED50 (Gerbillinae [5]) of the same molecule?
**A.** 0.04 mg/kg

**Q.** What about the ED50 (Cavia porcellus [3]) of the same molecule?
**A.** 0.008 mg/kg

**Q.** And the ED50 (Gerbillinae [4])?
**A.** 0.36 mg/kg

**Q.** What about the Vomits (Mustela putorius furo [9]) of the same molecule?
**A.** 0.5

**Q.** What about the Control vomits (Mustela putorius furo [10]) of the same molecule?
**A.** 22.3

**Q.** And the Control retches (Mustela putorius furo [11])?
**A.** 154.8

**Q.** And the Retches (Mustela putorius furo [12])?
**A.** 2.8

**Q.** Which IC50 (Substance-P receptor) does the source give for `C[C@@H](O[C@H]1OCCN(Cc2n[nH]c(=O)[nH]2)[C@H]1c1ccccc1)c1cc(C(F)(F)F)cc(C(F)(F)F)c1` here?
**A.** 0.88 nM

**Q.** What does the source list for `C[C@H](O[C@H]1OCCN(Cc2n[nH]c(O)n2)[C@H]1c1ccccc1)c1cc(C(F)(F)F)cc(C(F)(F)F)c1`?
**A.** ID90 (Cavia porcellus [1]): 2.3 mg/kg; ED50 (Gerbillinae [2]): 1.11 mg/kg; ED50 (Gerbillinae [5]): 0.04 mg/kg; ED50 (Cavia porcellus [3]): 0.01 mg/kg; IC50 (Substance-P receptor): 0.09 nM; ED50 (Gerbillinae [4]): 0.16 mg/kg

**Q.** `C[C@@H](O[C@H]1OCCN(Cc2n[nH]c(O)n2)[C@H]1c1ccccc1)c1cccc(C(F)(F)F)c1` was tested. Which IC50 (Substance-P receptor) did it give?
**A.** 0.27 nM

**Q.** What does the source list for `COc1ccc(-n2nnnc2C(F)(F)F)cc1CNC1CCCNC1c1ccccc1` (racemic)?
**A.** ED50 (Gerbillinae [2]): > 10 mg/kg; ED50 (Gerbillinae [5]): 0.02 mg/kg; ED50 (Gerbillinae [4]): 0.04 mg/kg
